# Experimental data published in ChEMBL document CHEMBL4000143, “Proof of concept study for designed multiple ligands targeting the dopamine D2, serotonin 5-HT2A, and muscarinic M1 acetylcholine receptors” (J Med Chem, 2015).
# The source made the active and inactive calls. The rule behind the calls is not given here.
# Target: T1, D(2) dopamine receptor (Homo sapiens, UniProt P14416)
# Test: Antagonist activity at human dopamine D2L receptor expressed in F1pIn CHO cells assessed as inhibition of ERK1/2 phosphorylation incubated for 5 mins by AlphaScreen assay
# Format: cell-based
# Summary of the method: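 Functional affinity (KB) from interaction studies against varying dopamine concentrations, read out as pERK1/2 levels in D2L-FlpIn CHO cells. Data fitted by Gaddum–Schild analysis. Mean of three to four experiments, each run in duplicate.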
# T1 sequence (P14416 whole entry): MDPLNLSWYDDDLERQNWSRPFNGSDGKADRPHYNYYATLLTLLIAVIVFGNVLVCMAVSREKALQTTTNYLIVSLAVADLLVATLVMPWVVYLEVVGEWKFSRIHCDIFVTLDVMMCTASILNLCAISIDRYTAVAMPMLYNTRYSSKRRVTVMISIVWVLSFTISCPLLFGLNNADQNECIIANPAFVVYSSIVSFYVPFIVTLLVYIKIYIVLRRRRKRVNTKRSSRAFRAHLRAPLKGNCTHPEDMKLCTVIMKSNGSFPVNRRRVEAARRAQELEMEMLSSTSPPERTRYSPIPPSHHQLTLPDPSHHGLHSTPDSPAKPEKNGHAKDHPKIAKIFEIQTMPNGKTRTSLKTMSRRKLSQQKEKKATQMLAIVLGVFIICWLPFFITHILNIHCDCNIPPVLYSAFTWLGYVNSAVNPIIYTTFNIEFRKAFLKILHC
Kb,pKb,SMILES
7.8 nM,8.11,COc1ccccc1N1CCN(CCCN2C(=O)COc3ccccc32)CC1
2090 nM,5.68,O=C(Cc1ccccc1)NC1CCN(CCCN2C(=O)COc3ccccc32)CC1
1.2 nM,8.91,O=C1COc2ccccc2N1CCCN1CCC(c2noc3cc(F)ccc23)CC1
99 nM,7,O=C1COc2ccccc2N1CCCN1CCN(c2cccc(Cl)c2Cl)CC1
7 nM,8.16,O=C1COc2ccccc2N1CCCN1CCN(c2nsc3ccccc23)CC1

# Target: T2, 5-hydroxytryptamine receptor 2A (Homo sapiens, UniProt P28223)
# Test: Displacement of [3H]ketanserin from human 5-HT2A receptor expressed in F1pIn CHO cell membranes after 1 hr by scintillation counting method
# Summary of the method: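 Binding in 5-HT2A-FlpIn CHO cell membranes with [3H]ketanserin as radioligand. Mean of three to four experiments, each run in duplicate.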
# T2 sequence (P28223 whole entry): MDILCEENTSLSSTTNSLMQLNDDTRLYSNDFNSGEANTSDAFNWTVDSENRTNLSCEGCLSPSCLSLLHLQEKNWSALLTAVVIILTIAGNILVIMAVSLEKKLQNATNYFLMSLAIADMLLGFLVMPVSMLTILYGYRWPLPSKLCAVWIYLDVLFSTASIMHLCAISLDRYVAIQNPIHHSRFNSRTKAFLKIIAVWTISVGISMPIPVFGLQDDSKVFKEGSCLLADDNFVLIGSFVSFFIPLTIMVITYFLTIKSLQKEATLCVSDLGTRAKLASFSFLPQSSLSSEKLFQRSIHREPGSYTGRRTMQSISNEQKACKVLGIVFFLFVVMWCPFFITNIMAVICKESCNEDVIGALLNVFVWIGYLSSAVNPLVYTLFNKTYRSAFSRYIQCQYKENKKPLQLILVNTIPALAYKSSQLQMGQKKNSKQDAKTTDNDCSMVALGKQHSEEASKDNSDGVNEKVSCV
row,Ki,SMILES
1,275 nM,COc1ccccc1N1CCN(CCCN2C(=O)COc3ccccc32)CC1
2,1040 nM,O=C(Cc1ccccc1)NC1CCN(CCCN2C(=O)COc3ccccc32)CC1
3,568 nM,O=C1COc2ccccc2N1CCCN1CCN(c2cccc3[nH]c(=O)oc23)CC1
4,2.7 nM,O=C1COc2ccccc2N1CCCN1CCC(c2noc3cc(F)ccc23)CC1
5,75.8 nM,O=C1COc2ccccc2N1CCCN1CCN(c2cccc(Cl)c2Cl)CC1
6,5.8 nM,O=C1COc2ccccc2N1CCCN1CCN(c2nsc3ccccc23)CC1

# Target: T1, D(2) dopamine receptor
# Test: Agonist activity at human dopamine D2L receptor expressed in F1pIn CHO cells assessed as induction of ERK1/2 phosphorylation by time-course assay
# Format: cell-based
row,Activity,SMILES
1,Active,O=C1COc2ccccc2N1CCCN1CCN(c2cccc3[nH]c(=O)oc23)CC1

# Target: T1, D(2) dopamine receptor
# Test: Agonist activity at human dopamine D2L receptor expressed in F1pIn CHO cells assessed as induction of ERK1/2 phosphorylation incubated for 5 mins by AlphaScreen assay relative to FBS
# Format: cell-based
# Summary of the method: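 D2L-FlpIn CHO cells, pERK1/2 assay. Emax is given as a percentage of the maximal response to FBS. Mean of four to six experiments, each run in duplicate.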
row,Emax,SMILES
1,26%,O=C1COc2ccccc2N1CCCN1CCN(c2cccc3[nH]c(=O)oc23)CC1

# Target: Muscarinic acetylcholine receptor M1 (Homo sapiens) (UniProt P11229)
# Test: Agonist activity at human mAChR1 receptor expressed in F1pIn CHO cells assessed as induction of intracellular calcium mobilization relative to acetylcholine
# Sequence of Muscarinic acetylcholine receptor M1 (Homo sapiens) (P11229 whole entry, looked up): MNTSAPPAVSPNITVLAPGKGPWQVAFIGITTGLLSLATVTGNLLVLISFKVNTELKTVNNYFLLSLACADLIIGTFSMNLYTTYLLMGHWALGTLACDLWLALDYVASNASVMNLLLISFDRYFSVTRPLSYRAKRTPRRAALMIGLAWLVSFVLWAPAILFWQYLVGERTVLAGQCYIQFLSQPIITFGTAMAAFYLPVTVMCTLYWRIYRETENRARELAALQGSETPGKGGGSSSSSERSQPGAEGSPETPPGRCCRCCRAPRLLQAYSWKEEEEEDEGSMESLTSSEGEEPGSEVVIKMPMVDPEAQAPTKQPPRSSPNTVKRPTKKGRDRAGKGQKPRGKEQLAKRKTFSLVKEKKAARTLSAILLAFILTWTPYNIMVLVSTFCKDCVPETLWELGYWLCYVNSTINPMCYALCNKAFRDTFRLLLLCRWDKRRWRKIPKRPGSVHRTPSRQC
row,Emax,SMILES
1,inactive,COc1ccccc1N1CCN(CCCN2C(=O)COc3ccccc32)CC1
2,101%,O=C(Cc1ccccc1)NC1CCN(CCCN2C(=O)COc3ccccc32)CC1
3,inactive,O=C1COc2ccccc2N1CCCN1CCN(c2cccc3[nH]c(=O)oc23)CC1
4,inactive,O=C1COc2ccccc2N1CCCN1CCC(c2noc3cc(F)ccc23)CC1
5,inactive,O=C1COc2ccccc2N1CCCN1CCN(c2cccc(Cl)c2Cl)CC1

# Target: T1, D(2) dopamine receptor
# Test: Agonist activity at human dopamine D2L receptor expressed in F1pIn CHO cells assessed as […] forskolin-mediated cAMP accumulation incubated for 30 mins by AlphaScreen assay
# Format: functional, cell-based
# Summary of the method: (§1)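 D2L-FlpIn CHO cells. Agonist concentration–response curves were measured for cAMP signalling and for ERK1/2 phosphorylation. Mean of four to six experiments, each run in duplicate.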
row,EC50,SMILES
1,0.096 nM,O=C1COc2ccccc2N1CCCN1CCN(c2cccc3[nH]c(=O)oc23)CC1

# Target: T1, D(2) dopamine receptor
# Test: Agonist activity at human dopamine D2L receptor expressed in F1pIn CHO cells assessed as induction of ERK1/2 phosphorylation incubated for 5 mins by AlphaScreen assay
# Format: cell-based
# Summary of the method: as §1
row,EC50,SMILES
1,0.64 nM,O=C1COc2ccccc2N1CCCN1CCN(c2cccc3[nH]c(=O)oc23)CC1

# Target: T1, D(2) dopamine receptor
# Test: Agonist activity at human dopamine D2L receptor expressed in F1pIn CHO cells assessed as […] forskolin-mediated cAMP accumulation incubated for 30 mins by AlphaScreen assay relative to ropinirole
# Format: functional, cell-based
# Summary of the method: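 D2L-FlpIn CHO cells, cAMP signalling. Emax is given as a percentage of the maximal response to ropinirole. Mean of four to six experiments, each run in duplicate.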
row,Emax,SMILES
1,97%,O=C1COc2ccccc2N1CCCN1CCN(c2cccc3[nH]c(=O)oc23)CC1

# Target: T1, D(2) dopamine receptor
# Test: Displacement of [3H]-raclopride from human dopamine D2L receptor expressed in F1pIn CHO cells after 60 mins by scintillation counting analysis
# Format: cell-based
# Summary of the method: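 Binding in whole D2L-FlpIn CHO cells with [3H]raclopride as radioligand. Mean of three to four experiments, each run in duplicate.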
row,Ki,SMILES
1,42.7 nM,COc1ccccc1N1CCN(CCCN2C(=O)COc3ccccc32)CC1
2,834 nM,O=C(Cc1ccccc1)NC1CCN(CCCN2C(=O)COc3ccccc32)CC1
3,1.7 nM,O=C1COc2ccccc2N1CCCN1CCN(c2cccc3[nH]c(=O)oc23)CC1
4,3.2 nM,O=C1COc2ccccc2N1CCCN1CCC(c2noc3cc(F)ccc23)CC1
5,273 nM,O=C1COc2ccccc2N1CCCN1CCN(c2cccc(Cl)c2Cl)CC1
6,17.7 nM,O=C1COc2ccccc2N1CCCN1CCN(c2nsc3ccccc23)CC1

# Target: T2, 5-hydroxytryptamine receptor 2A
# Test: Antagonist activity at human 5-HT2A receptor expressed in F1pIn CHO cells assessed as inhibition of serotonin-induced myo-inositol 1 phosphate accumulation after 1 hr by HTRF assay
# Format: functional, cell-based
# Summary of the method: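 Functional affinity (KB) from interaction studies against varying serotonin concentrations in an IP1 accumulation assay in 5-HT2A-FlpIn CHO cells. Mean of three to four experiments, each run in duplicate.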
Kb,pKb,SMILES
578 nM,6.24,COc1ccccc1N1CCN(CCCN2C(=O)COc3ccccc32)CC1
1570 nM,5.8,O=C(Cc1ccccc1)NC1CCN(CCCN2C(=O)COc3ccccc32)CC1
1140 nM,5.94,O=C1COc2ccccc2N1CCCN1CCN(c2cccc3[nH]c(=O)oc23)CC1
21.2 nM,7.67,O=C1COc2ccccc2N1CCCN1CCC(c2noc3cc(F)ccc23)CC1
1860 nM,5.73,O=C1COc2ccccc2N1CCCN1CCN(c2cccc(Cl)c2Cl)CC1
235 nM,6.63,O=C1COc2ccccc2N1CCCN1CCN(c2nsc3ccccc23)CC1

# Target: T1, D(2) dopamine receptor
# Test: Antagonist activity at human dopamine D2L receptor expressed in F1pIn CHO cells assessed as inhibition of ERK1/2 phosphorylation by time-course assay
# Format: cell-based
row,inhibition,SMILES
1,Active,COc1ccccc1N1CCN(CCCN2C(=O)COc3ccccc32)CC1
2,Active,O=C1COc2ccccc2N1CCCN1CCC(c2noc3cc(F)ccc23)CC1
3,Active,O=C1COc2ccccc2N1CCCN1CCN(c2cccc(Cl)c2Cl)CC1
4,Active,O=C1COc2ccccc2N1CCCN1CCN(c2nsc3ccccc23)CC1

# Target: Muscarinic acetylcholine receptor M1 (Homo sapiens) (UniProt P11229)
# Test: Agonist activity at human mAChR1 receptor expressed in F1pIn CHO cells assessed as induction of intracellular calcium mobilization
row,pEC50,SMILES
1,inactive,COc1ccccc1N1CCN(CCCN2C(=O)COc3ccccc32)CC1
2,inactive,O=C1COc2ccccc2N1CCCN1CCN(c2cccc3[nH]c(=O)oc23)CC1
3,inactive,O=C1COc2ccccc2N1CCCN1CCC(c2noc3cc(F)ccc23)CC1
4,inactive,O=C1COc2ccccc2N1CCCN1CCN(c2cccc(Cl)c2Cl)CC1
